In ChEMBL document CHEMBL1124429, “Heterocyclic analogues of benzamide antiarrhythmic agents” (J Med Chem, 1989):
One block for each molecule: values may come before it.

Key:
[1] = species: Canis familiaris; test: Maximum Percent change from control in the rate of rise of phase 0 of the action potential at 30 uM concentration on Canine Purkinje fibers.; set-up: species or system Canis lupus familiaris, Purkinje fiber; settings: dog, in vitro
In short: (§1)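 Isolated canine Purkinje fibers were superfused with physiological saline gassed with 95% O2/5% CO2 (pH 7.35–7.40) at 36 ± 0.5 °C. Paced at 1.0 Hz with 2-ms pulses at twice diastolic threshold. After up to 1 h stabilization, compounds were tested over 10^-8 to 10^-3 M, 30 min per concentration, one compound per fiber, with vehicle controls. Intracellular microelectrodes (3 M KCl) recorded Vmax and APD95; maximum percent change from control is reported with its concentration.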

[2] = species: Canis familiaris; test: Percent change from control in the rate of rise of phase 0 of the action potential at 10 uM concentration on Canine Purkinje fibers.; set-up: species or system Canis lupus familiaris, Purkinje fiber; settings: dog
[3] = species: Cavia porcellus; test: Concentration of compound which gives a 20% decrease in contractile force was tested on papillary muscle of guinea pig, activity was expressed as EC-20; N.R. is not reached.; type: functional; settings: Muscle tissue
In short: (§2)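 Contractile force measured in an isolated cardiac muscle preparation. Value is the concentration giving a 20% decrease in force of contraction. NR marks that this decrease was not reached. Values come from individual experiments; for N ≥ 3, the mean is given with the range.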

[4] = species: Canis familiaris; test: Percent change from control in conduction time (CT) at 10 uM concentration tested on Canine ventricular muscle fibre.; type: functional, Canis lupus familiaris, Muscle tissue
In short: (§3)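 Canine right ventricular papillary muscle strips were superfused at 36 ± 0.5 °C with saline gassed with 95% O2/5% CO2. Diastolic threshold was found with 2-ms stimuli at 4000 ms cycle length, then pacing at 4× threshold for 60 min equilibration. FRP was measured at 1000 ms cycle length by S1-S2 premature stimulus after every tenth S1. Conduction time came from a bipolar electrogram. Various compound concentrations were tested, one compound per strip, with vehicle controls. Percent change from control was taken at 10 µM, or the maximum change with its concentration; for N ≥ 3, mean with range.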

[5] = species: Canis familiaris; test: Maximum percent change in repolarization at 0.1 uM concentration on Canine Purkinje fibers.; type: functional, Canis lupus familiaris, Purkinje fiber; in short: as §1
[6] = species: Canis familiaris; test: Percent change in repolarization at 10 Purkinje fibers.; value ranges from 1-4; type: functional, Canis lupus familiaris, Purkinje fiber
In short: (§4)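 Canine Purkinje fibers were held in oxygenated (95% O2–5% CO2) physiological saline, pH 7.35–7.40, at 36 ± 0.5 °C and paced at 1.0 Hz with 2-ms pulses at twice diastolic threshold. Intracellular microelectrodes (3 M KCl) recorded Vmax and APD95 simultaneously. After up to 1 h of stabilization, compounds were tested from 10^-8 to 10^-3 M with 30 min per concentration. One compound per fiber, with vehicle controls. For N ≥ 3, values are the mean with the range.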

[7] = species: Canis familiaris; test: Maximum Percent change from control in the rate of rise of phase 0 of the action potential at 100 uM concentration on Canine Purkinje fibers.; type: Canis lupus familiaris, Purkinje fiber; settings: dog, in vitro; in short: as §1
[8] = species: Canis familiaris; test: Maximum percent change in repolarization at 10 uM concentration on Canine Purkinje fibers.; type: functional, Canis lupus familiaris, Purkinje fiber; in short: as §1
[9] = species: Canis familiaris; test: Percent change from control in the functional refractory period (FRP) at 10 uM conc. on Canine ventricular muscle fibre.; set-up: species or system Canis lupus familiaris, Muscle tissue; in short: as §3
[10] = species: Canis familiaris; test: Maximum percent change in functional refractory period (FRP) at 100 uM on Canine ventricular muscle fibre.; set-up: species or system Canis lupus familiaris, Muscle tissue; in short: as §3
[11] = species: Canis familiaris; test: Maximum percent change in conduction time (CT) at 100 uM concentration tested on Canine ventricular muscle fibre; type: functional, Canis lupus familiaris, Muscle tissue; in short: as §3
[12] = species: Canis familiaris; test: Maximum percent change in repolarization at 100 uM concentration on Canine Purkinje fibers.; type: functional, Canis lupus familiaris, Purkinje fiber; in short: as §1
[13] = species: Canis familiaris; test: Maximum Percent change from control in the rate of rise of phase 0 of the action potential at 1 uM concentration on Canine Purkinje fibers.; set-up: species or system Canis lupus familiaris, Purkinje fiber; in short: as §1
[14] = species: Canis familiaris; test: Maximum percent change in conduction time (CT) at 1 uM concentration tested on Canine ventricular muscle fibre; type: functional, Canis lupus familiaris, Muscle tissue; in short: as §3
[15] = species: Cavia porcellus; test: Concentration of compound which gives a 20% decrease in contractile force was tested on papillary muscle of guinea pig, activity was expressed as EC-20.; type: functional; settings: Muscle tissue; in short: as §2
[16] = species: Canis familiaris; test: Maximum percent change in functional refractory period(FRP) of compound (10 uM) was tested from individual experiment on Canine ventricular muscle fibre.; set-up: species or system Canis lupus familiaris, Muscle tissue; in short: as §3
[17] = species: Canis familiaris; test: Percent change from control in conduction time (CT) at 10 uM concentration tested on Canine ventricular muscle fibre.; value ranges from -12 - -5; type: functional, Canis lupus familiaris, Muscle tissue; in short: as §3
[18] = species: Canis familiaris; test: Maximum Percent change from control in the rate of rise of phase 0 of the action potential at 10 uM concentration on Canine Purkinje fibers.; type: functional, Canis lupus familiaris, Purkinje fiber; settings: dog, in vitro; in short: as §1
[19] = species: Canis familiaris; test: Percent change from control in the rate of rise of phase 0 of the action potential at 10 uM concentration on Canine Purkinje fibers.; value ranges from -21- -37; type: organism-based, Canis lupus familiaris, Purkinje fiber; settings: dog, in vitro
[20] = species: Canis familiaris; test: Percent change from control in the functional refractory period (FRP) at 10 uM conc. on Canine ventricular muscle fibre.; value ranges from -1-20; set-up: species or system Canis lupus familiaris, Muscle tissue; in short: as §3
[21] = species: Canis familiaris; test: Maximum percent change in conduction time (CT) at 10 uM concentration tested on Canine ventricular muscle fibre; value ranges from -12 - -5; type: functional, Canis lupus familiaris, Muscle tissue; in short: as §3
[22] = species: Canis familiaris; test: Maximum percent change in repolarization at 30 uM concentration on Canine Purkinje fibers.; type: functional, Canis lupus familiaris, Purkinje fiber; in short: as §1
[23] = Maximum Percent change from control in the rate of rise of phase 0 of the action potential at 100 Purkinje fibers.; type: tissue-based, Purkinje fiber; in short: as §1
[24] = species: Canis familiaris; test: Percent change in repolarization at 10 Purkinje fibers; value ranges from -11- -25.; type: functional, Canis lupus familiaris, Purkinje fiber; in short: as §4
[25] = species: Canis familiaris; test: Percent change in repolarization at 10 Purkinje fibers.; type: functional, Canis lupus familiaris, Purkinje fiber; in short: as §4
[26] = species: Canis familiaris; test: Maximum percent change in functional refractory period(FRP) of compound (30 uM) was tested on Canine ventricular muscle fibre.; set-up: species or system Canis lupus familiaris, Muscle tissue; in short: as §3
[27] = species: Canis familiaris; test: Maximum percent change in conduction time (CT) at 10 uM concentration tested on Canine ventricular muscle fibre; type: functional, Canis lupus familiaris, Muscle tissue; in short: as §3
[28] = species: Canis familiaris; test: Percent change from control in conduction time (CT) at 10 uM concentration tested on Canine ventricular muscle fibre.; M is minimal(<10% change in CT); type: functional; settings: Canis lupus familiaris, Muscle tissue; in short: as §3

Vmax [1]: -12%
Vmax ([2]; in vitro): 0.3%
Vmax [7]: -7%
Vmax [13]: -5%
Compound: CCN(CC)CCNC(=O)c1c(O)cc(C)nc1C
EC20 [3]: Not reached
CT [4]: -5%
APD95 [5]: 5%
APD95 [6]: 3%
APD95 [8]: 4%
FRP [9]: 21%
FRP [10]: 26%
CT [11]: -16%
APD95 [12]: 4%
CT [14]: -5%

Vmax [1]: -56%
Vmax [18]: -33%
Vmax [19]: -30.3%
Vmax [23]: -79%
Compound: CCN(CC)CCCNC(=O)c1cc2cccc(OCc3ccccc3)c2[nH]1
EC20 [15]: 8 µM
FRP [16]: 20%
CT [17]: -4%
FRP [20]: 8%
CT [21]: -4%
APD95 [22]: -38%
APD95 [8]: -11%
FRP [10]: 7%
APD95 [12]: 18%
APD95 [24]: -16.3%

Vmax ([2]; in vivo): -18%
Vmax [7]: -45%
Compound: CCN(CC)CCNC(=O)c1c(C)[nH]c(C)c1C
APD95 [25]: 2%
EC20 [15]: 30 µM
FRP [26]: 6%
CT [27]: -8%
FRP [9]: 1%
APD95 [12]: -5%
CT [28]: Minimal
